Test results: ChEMBL document CHEMBL4190389, “Synthesis and activity of di- or trisubstituted N-(phenoxyalkyl)- or N-{2-[2-(phenoxy)ethoxy]ethyl}piperazine derivatives on the central nervous system” (Bioorg Med Chem Lett, 2018)
Activity calls are given as the source filed them. The rule behind the calls is not given here.

Legend:
[1] = target: 5-hydroxytryptamine receptor 7 (Homo sapiens, UniProt P34969); assay: biochemical; format: cell-based, CHO
[2] = target: 5-hydroxytryptamine receptor 6 (Homo sapiens, UniProt P50406); assay: Displacement of [3H]LSD from recombinant human 5-HT6 receptor expressed in CHO cells cell membranes after 60 mins by liquid scintillation counting method
[3] = target: T1, Alpha-1A adrenergic receptor (Homo sapiens, UniProt P35348); assay: Displacement of [3H]prazosin from recombinant human alpha1 adrenoceptor expressed in CHO cell membranes after 30 mins by liquid scintillation counting method
T1 sequence (P35348 whole entry): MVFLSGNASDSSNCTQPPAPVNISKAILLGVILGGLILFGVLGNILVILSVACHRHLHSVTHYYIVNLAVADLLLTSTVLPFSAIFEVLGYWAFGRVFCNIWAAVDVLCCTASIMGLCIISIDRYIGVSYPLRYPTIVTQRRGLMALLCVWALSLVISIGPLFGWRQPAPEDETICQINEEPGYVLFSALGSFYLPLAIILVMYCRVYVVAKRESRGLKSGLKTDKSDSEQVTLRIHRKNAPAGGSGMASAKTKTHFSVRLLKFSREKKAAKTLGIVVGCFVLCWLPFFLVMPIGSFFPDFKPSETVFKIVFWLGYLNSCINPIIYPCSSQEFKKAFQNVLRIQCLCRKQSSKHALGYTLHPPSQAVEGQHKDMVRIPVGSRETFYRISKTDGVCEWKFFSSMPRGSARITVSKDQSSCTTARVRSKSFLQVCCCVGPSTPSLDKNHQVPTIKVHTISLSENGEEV

Mus musculus [4] = assay: Antidepressant-like activity in Albino Swiss CD-1 mouse assessed as immobility time at 10 mg/kg, ip administered 30 mins prior to test measured for last 4 mins of 6 mins observation by forced swim test (reference value: 153.9 to 201.9 secs); format: functional
Mus musculus [5] = assay: Anticonvulsant activity in ip dosed Albino Swiss CD-1 mouse assessed as dose required to protect against 50 Hz current-induced seizure; format: functional; details: Swiss CD-1, ip
[6] = target: T2, 5-hydroxytryptamine receptor 2A (Homo sapiens, UniProt P28223); assay: Antagonist activity at human 5-HT2A receptor expressed in CHO-K1 cells co-expressing Galpha16 assessed as decrease in serotonin calcium mobilization preincubated for 30 mins followed by serotonin challenge measured for 30 secs by aequorin-derived luminescence assay; format: functional, cell-based
Mus musculus [7] = assay: Toxicity in Albino Swiss CD-1 mouse assessed as death at 30 to 100 mg/kg, ip; format: organism-based; details: in vivo
Summary of the method: (§1)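 Deaths counted in mice during maximal electroshock (MES) seizure testing after i.p. dosing, 6 mice per dose (3 or 1 at some top doses); recorded as number dead/number tested alongside protection and rotarod motor impairment (10 rpm); untreated control group included.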

[8] = target: T3, 5-hydroxytryptamine receptor 1A (Homo sapiens) (UniProt P08908); assay: Displacement of [3H]8-OH-DPAT from recombinant human 5-HT1A receptor expressed in HEK293 cell membranes at 10^-5 M after 60 mins by liquid scintillation counting method
T3 sequence (whole entry): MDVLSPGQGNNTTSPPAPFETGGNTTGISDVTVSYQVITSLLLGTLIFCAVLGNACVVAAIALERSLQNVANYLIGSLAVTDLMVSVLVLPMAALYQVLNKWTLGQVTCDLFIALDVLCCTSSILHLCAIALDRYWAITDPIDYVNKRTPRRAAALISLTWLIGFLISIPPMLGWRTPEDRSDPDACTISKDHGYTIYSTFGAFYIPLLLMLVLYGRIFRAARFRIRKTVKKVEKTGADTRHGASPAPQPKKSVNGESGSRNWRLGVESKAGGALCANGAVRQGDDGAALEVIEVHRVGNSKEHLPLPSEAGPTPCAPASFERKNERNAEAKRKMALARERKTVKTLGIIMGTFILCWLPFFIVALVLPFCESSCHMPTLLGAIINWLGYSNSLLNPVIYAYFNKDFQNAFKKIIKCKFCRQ

Mus musculus [9] = assay: Antidepressant-like activity in Albino Swiss CD-1 mouse assessed as immobility time at 5 mg/kg, ip administered 30 mins prior to test measured for last 4 mins of 6 mins observation by forced swim test (reference value: 153.9 to 201.9 secs); format: functional
Mus musculus [10] = assay: Anticonvulsant activity in Albino Swiss CD-1 mouse assessed as protection against 50 Hz current-induced seizure at 100 mg/kg, ip; format: functional, organism-based
Mus musculus [11] = assay: Antidepressant-like activity in Albino Swiss CD-1 mouse assessed as immobility time at 20 mg/kg, ip administered 30 mins prior to test measured for last 4 mins of 6 mins observation by forced swim test (reference value: 153.9 to 201.9 secs); format: functional
D(2) dopamine receptor [12] = target: T4, D(2) dopamine receptor (Homo sapiens, UniProt P14416); assay: Displacement of [3H]methylspiperonee from recombinant human D2 receptor expressed in HEK293 cells cell membranes after 60 mins by liquid scintillation counting method
Mus musculus [13] = assay: Neurotoxicity in Albino Swiss CD-1 mouse assessed as motor impairment at 100 mg/kg, ip treated 30 mins prior to test by rotarod test; format: toxicity, organism-based; details: in vivo, 0.5 h
Mus musculus [14] = assay: Anxiolytic-like activity in Albino Swiss CD-1 mouse assessed as increase in number of punished crossings at 5 to 10 mg/kg, ip administered for 30 mins prior to test measured for 1 min by four-plate test; format: functional, organism-based
Summary of the method: (§2)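 Four-plate test in mice, i.p., 30 min before test; vehicle 0.9% NaCl; doses 1.25–10 mg/kg; number of punished crossings counted; mean ± SEM, n = 8–10 mice per group; ANOVA F statistics.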

[15] = target: T2, 5-hydroxytryptamine receptor 2A; assay: biochemical; format: cell-based, HEK293
Mus musculus [16] = assay: Anticonvulsant activity in Albino Swiss CD-1 mouse assessed as protection against 50 Hz current-induced seizure at 45 mg/kg, ip; format: functional, organism-based
Mus musculus [17] = assay: Toxicity in Albino Swiss CD-1 mouse assessed as effect on locomotory activity at 5 to 10 mg/kg, ip administered for 30 mins prior to test measured for 1 min; format: organism-based; details: in vivo
Summary of the method: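 Mice dosed i.p. 30 min before test; vehicle groups received 0.9% NaCl. Spontaneous locomotion scored as number of crossings during a 1-min session. Each dose compared with its own vehicle group by Student t-test; mean ± SEM, n = 8–10 mice per group.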

[18] = Protection index, ratio of TD50 for motor impairment in ip dosed Swiss albino CD-1 mouse to ED50 for protection against 50 Hz current-induced seizures in ip dosed Swiss albino CD-1 mouse; format: toxicity, organism-based, Swiss CD-1; details: in vivo, read-out: Ratio TD50/ED50
[19] = Neurotoxicity in ip dosed Albino Swiss CD-1 mouse assessed as minimum dose required to induce motor impairment treated 30 mins prior to test by rotarod test; format: toxicity, organism-based; details: in vivo
D(2) dopamine receptor [20] = target: T4, D(2) dopamine receptor; assay: Displacement of [3H]methylspiperonee from recombinant human D2 receptor expressed in HEK293 cell membranes at 10^-5 M after 60 mins by liquid scintillation counting method
Mus musculus [21] = assay: Anticonvulsant activity in Albino Swiss CD-1 mouse assessed as protection against 50 Hz current-induced seizure at 30 mg/kg, ip; format: functional, organism-based
Mus musculus [22] = assay: Toxicity in Albino Swiss CD-1 mouse assessed as death at 100 mg/kg, ip; format: organism-based; details: in vivo
Summary of the method: as §1

[23] = target: T5, 5-hydroxytryptamine receptor 1A (Homo sapiens, UniProt P08908); assay: Displacement of [3H]8-OH-DPAT from recombinant human 5-HT1A receptor expressed in HEK293 cell membranes after 60 mins by liquid scintillation counting method
T5 sequence (P08908 whole entry): T3 sequence (whole entry)

Mus musculus [24] = assay: Neurotoxicity in Albino Swiss CD-1 mouse assessed as motor impairment at 30 mg/kg, ip treated 30 mins prior to test by rotarod test; format: toxicity, organism-based; details: in vivo, 0.5 h
Mus musculus [25] = assay: Toxicity in Albino Swiss CD-1 mouse assessed as death at 15 to 30 mg/kg, ip; format: organism-based; details: in vivo
Summary of the method: as §1

[26] = target: T3, 5-hydroxytryptamine receptor 1A (Homo sapiens); assay: Agonist activity at human 5-HT1A receptor expressed in CHO-K1 cells co-expressing Galpha16 assessed as increase in calcium mobilization measured for 30 secs by aequorin-derived luminescence assay relative to serotonin; format: functional, cell-based
[27] = target: T3, 5-hydroxytryptamine receptor 1A (Homo sapiens); assay: Antagonist activity at human 5-HT1A receptor expressed in CHO-K1 cells co-expressing Galpha16 assessed as decrease in serotonin-induced calcium mobilization preincubated for 25 mins followed by serotonin challenge measured for 30 secs by aequorin-derived luminescence assay relative to control; format: functional, cell-based
[28] = target: T3, 5-hydroxytryptamine receptor 1A (Homo sapiens); assay: (§3) Antagonist activity at human 5-HT1A receptor expressed in CHO-K1 cells co-expressing Galpha16 assessed as decrease in serotonin calcium mobilization preincubated for 25 mins followed by serotonin challenge measured for 30 secs by aequorin-derived luminescence assay; format: functional, cell-based
[29] = target: T5, 5-hydroxytryptamine receptor 1A; assay: as §3; format: functional, cell-based
Mus musculus [30] = assay: Antinociceptive activity in STZ-induced Albino Swiss CD-1 mouse model of thermal-induced nociception assessed as increase in latency to respond with hind paw lick or jumping at 30 mg/kg, ip measured after 60 mins by hot plate test; format: functional, organism-based
Mus musculus [31] = assay: Toxicity in Albino Swiss CD-1 mouse assessed as death at 15 to 100 mg/kg, ip; format: organism-based; details: in vivo
Summary of the method: as §1

Mus musculus [32] = assay: Antiallodynic activity in STZ-induced Albino Swiss CD-1 mouse allodynia model assessed as increase in paw withdrawal latency time at 30 mg/kg, ip measured after 60 mins by Von Frey test; format: functional, organism-based
Mus musculus [33] = assay: Antiallodynic activity in oxaliplatin-induced Albino Swiss CD-1 mouse allodynia model assessed as effect on shaking at 30 mg/kg, ip measured after 60 mins by cold plate test; format: functional, organism-based
Mus musculus [34] = assay: Neurotoxicity in Albino Swiss CD-1 mouse assessed as motor impairment at 15 mg/kg, ip treated 30 mins prior to test by rotarod test; format: toxicity, organism-based; details: in vivo, 0.5 h
Mus musculus [35] = assay: Antiallodynic activity in oxaliplatin-induced Albino Swiss CD-1 mouse allodynia model assessed as effect on decrease in abnormal movement at 30 mg/kg, ip measured after 60 mins by cold plate test; format: functional, organism-based
Mus musculus [36] = assay: Anxiolytic-like activity in Albino Swiss CD-1 mouse assessed as increase in number of punished crossings at 10 mg/kg, ip administered for 30 mins prior to test measured for 1 min by four-plate test; format: functional, organism-based
Summary of the method: as §2

Mus musculus [37] = assay: Antiallodynic activity in oxaliplatin-induced Albino Swiss CD-1 mouse allodynia model assessed as effect on jumping at 30 mg/kg, ip measured after 60 mins by cold plate test; format: functional, organism-based
Mus musculus [38] = assay: Antiallodynic activity in oxaliplatin-induced Albino Swiss CD-1 mouse allodynia model assessed as effect on hind paw licking at 30 mg/kg, ip measured after 60 mins by cold plate test; format: functional, organism-based

T4 sequence (P14416 whole entry): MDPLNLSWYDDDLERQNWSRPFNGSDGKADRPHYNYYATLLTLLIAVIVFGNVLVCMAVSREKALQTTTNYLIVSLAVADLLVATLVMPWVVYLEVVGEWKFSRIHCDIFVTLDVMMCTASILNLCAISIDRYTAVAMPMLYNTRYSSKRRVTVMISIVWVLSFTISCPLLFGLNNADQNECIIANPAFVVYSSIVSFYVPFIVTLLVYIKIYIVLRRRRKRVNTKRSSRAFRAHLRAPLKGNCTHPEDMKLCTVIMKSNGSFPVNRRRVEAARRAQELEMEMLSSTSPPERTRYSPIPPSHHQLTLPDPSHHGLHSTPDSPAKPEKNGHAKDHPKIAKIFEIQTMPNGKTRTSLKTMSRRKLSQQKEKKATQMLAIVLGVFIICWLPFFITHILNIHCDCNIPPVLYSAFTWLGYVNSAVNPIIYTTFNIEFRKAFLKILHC
Chain of 5-hydroxytryptamine receptor 6 (P50406 whole entry): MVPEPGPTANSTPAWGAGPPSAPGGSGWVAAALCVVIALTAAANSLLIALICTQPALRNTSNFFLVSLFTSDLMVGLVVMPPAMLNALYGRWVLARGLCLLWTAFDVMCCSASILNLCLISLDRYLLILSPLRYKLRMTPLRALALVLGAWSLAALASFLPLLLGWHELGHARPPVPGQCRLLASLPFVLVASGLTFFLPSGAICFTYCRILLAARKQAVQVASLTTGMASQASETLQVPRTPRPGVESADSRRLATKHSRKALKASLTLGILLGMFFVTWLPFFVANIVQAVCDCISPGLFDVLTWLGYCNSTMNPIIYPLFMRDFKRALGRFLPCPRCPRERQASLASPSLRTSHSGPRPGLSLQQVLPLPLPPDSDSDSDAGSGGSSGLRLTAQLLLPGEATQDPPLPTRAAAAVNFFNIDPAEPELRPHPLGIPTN
T2 sequence (P28223 whole entry): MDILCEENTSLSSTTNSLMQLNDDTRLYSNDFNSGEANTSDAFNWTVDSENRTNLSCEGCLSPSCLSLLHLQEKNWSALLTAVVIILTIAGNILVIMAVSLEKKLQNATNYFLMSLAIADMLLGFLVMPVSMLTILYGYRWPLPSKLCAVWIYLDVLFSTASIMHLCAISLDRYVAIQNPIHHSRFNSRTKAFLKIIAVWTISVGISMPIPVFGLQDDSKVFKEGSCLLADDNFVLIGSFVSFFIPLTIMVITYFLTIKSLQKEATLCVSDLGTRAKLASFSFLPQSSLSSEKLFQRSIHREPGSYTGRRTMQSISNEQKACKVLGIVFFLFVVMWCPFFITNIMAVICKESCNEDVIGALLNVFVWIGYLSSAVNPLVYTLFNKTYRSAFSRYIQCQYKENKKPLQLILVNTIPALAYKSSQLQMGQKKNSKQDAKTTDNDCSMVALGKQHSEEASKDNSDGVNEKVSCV
Chain of 5-hydroxytryptamine receptor 7 (P34969 whole entry): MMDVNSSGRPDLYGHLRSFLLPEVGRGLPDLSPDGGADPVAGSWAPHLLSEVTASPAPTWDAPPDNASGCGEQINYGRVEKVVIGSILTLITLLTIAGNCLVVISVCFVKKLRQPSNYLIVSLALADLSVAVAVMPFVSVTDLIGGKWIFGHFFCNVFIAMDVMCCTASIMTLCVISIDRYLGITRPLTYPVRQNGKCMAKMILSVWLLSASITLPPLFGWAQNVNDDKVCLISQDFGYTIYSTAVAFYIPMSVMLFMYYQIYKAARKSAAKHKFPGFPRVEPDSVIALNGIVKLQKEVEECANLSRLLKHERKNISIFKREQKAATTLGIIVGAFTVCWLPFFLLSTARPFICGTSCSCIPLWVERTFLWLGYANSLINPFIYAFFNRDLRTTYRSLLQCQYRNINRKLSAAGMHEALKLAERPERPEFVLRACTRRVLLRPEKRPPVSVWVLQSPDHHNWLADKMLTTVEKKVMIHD

| Structure (SMILES) | Ki [1] [nM] | Ki [2] [nM] | Ki [3] [nM] | Time (Mus musculus [4]) [s] | ED50 (Mus musculus [5]) [mg/kg] | Time (Mus musculus [9]) [s] | Activity (Mus musculus [10]) | Time (Mus musculus [11]) [s] | Ki (D(2) dopamine receptor [12]) [nM] | Ki [15] [nM] | Activity (Mus musculus [17]) | selectivity ratio [18] | TD50 at 0.5 h [19] [mg/kg] | Ki [23] [nM] | Emax [26] [%] | Emax [27] [%] | Kb [28] [nM] | IC50 [29] [nM] | other results |
| --- | --- | --- | --- | --- | --- | --- | --- | --- | --- | --- | --- | --- | --- | --- | --- | --- | --- | --- | --- |
| Cc1cccc(OCCOCCN2CCN(CCc3ccccc3)CC2)c1C.Cl.Cl | 388 | 200 | 36 | 161.1 | 22.2 | 157.6 | Active | 162.1 | 1210 | 220 | Non-Toxic | 1.6 | 35.5 | – | – | – | – | – | IC50 [6]: 6970 nM; Activity (Mus musculus [7]): Non-Toxic; inhibition [8]: inactive; Activity (Mus musculus [13]): Toxic; Activity (Mus musculus [14]): inactive; Activity (Mus musculus [16]): Active |
| Cc1cc(C)c(OCCOCCN2CCN(CCc3ccccc3)CC2)c(C)c1.Cl.Cl | 1050 | 2150 | 772 | 173.8 | 18 | 170.5 | – | 178.4 | – | 2810 | Non-Toxic | 2.96 | 53.3 | 552 | 10 | 45 | 291 | 1180 | inhibition (D(2) dopamine receptor [20]): inactive; Activity (Mus musculus [21]): Active; Activity (Mus musculus [22]): Toxic; Activity (Mus musculus [24]): Non-Toxic; Activity (Mus musculus [25]): Non-Toxic |
| COc1ccc(N2CCN(CCCOc3c(C)cc(C)cc3C)CC2)cc1.Cl.Cl | 3030 | > 5000 | 2120 | 202 | 23.5 | 179.9 | Active | 183.9 | 4960 | 772 | Non-Toxic | 2.89 | 67.9 | 146 | 1 | 8 | 146 | 595 | Activity (Mus musculus [30]): inactive; Activity (Mus musculus [31]): Non-Toxic; Activity (Mus musculus [32]): Active; Activity (Mus musculus [33]): inactive; Activity (Mus musculus [34]): Non-Toxic; Activity (Mus musculus [35]): inactive; Activity (Mus musculus [36]): Active; Activity (Mus musculus [37]): inactive; Activity (Mus musculus [38]): inactive |
